Activity calls are given as the source filed them. The rule behind the calls is not given here.
Tests used:
[1] = Toxicity in 24 hrs post fertilized zebrafish embryo assessed as malformation of spine curvature at 50 uM measured after 24 hrs by microscopic analysis; set-up: species or system Danio rerio; conditions: in vivo
Summary of the method: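 Zebrafish embryos raised in an automated housing system at 28 °C to 24 hpf, then exposed for 24 h to test agent at 50 μM in vehicle (1% DMSO in water). Digoxin and cycloheximide at 50 μM served as positive controls, with an untreated control. Morphology was then inspected and photographed by light microscopy.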

[2] = molecular target: Sodium/potassium-transporting ATPase (Homo sapiens) (UniProt P05023+P14415+P05026+P50993+P54709+P13637+Q13733+P54710); assay: Inhibition of Na+/K+ ATPase pump in human DU145 cells assessed as increase in intracellular calcium level at 50 uM measured after 5 hrs by Fura-2/AM dye based fluorescence assay; assay type: cell-based
Summary of the method: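 DU-145 cells at 1×10^4 per well treated 5 h (0–50 μM), DMSO/water negative control; medium removed, loaded with 5 μM fura-2 AM then 2.5 mM probenecid; intracellular Ca2+ from emission 510 nm ratio at 340/380 nm excitation; two independent experiments.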

MCF7 = assay: Cytotoxicity against human MCF7 cells assessed as reduction in cell viability measured after 72 hrs by SRB assay; assay type: functional, cell-based
DU-145 [3] = assay: Cytotoxicity against human DU145 cells assessed as reduction in cell viability measured after 48 hrs by SRB assay; assay type: functional, cell-based; conditions: DU-145, 48 h
Summary of the method: (§1)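 DU-145 cells seeded at 5×10^4 cells/mL, compound 30–3×10^-4 μM for 24 or 48 h at 37 °C, 5% CO2; TCA fixation, 0.4% SRB staining, Tris-base solubilisation, absorbance 515 nm; timed IC50 by non-linear regression.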

HT-29 = assay: Cytotoxicity against human HT-29 cells assessed as reduction in cell viability measured after 72 hrs by SRB assay; assay type: functional, cell-based
DU-145 [4] = assay: Cytotoxicity against human DU145 cells assessed as reduction in cell viability measured after 72 hrs by SRB assay; assay type: functional, cell-based
DU-145 [5] = assay: Decrease in IKKbeta expression in human DU145 cells measured after 12 hrs by Western blot analysis; assay type: functional, cell-based
Summary of the method: (§2)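 DU-145 cells in DMEM treated 0.05–50 μM for 12 h, DMSO/water vehicle control; lysates quantified by BCA, 20 μg protein on 10% Bis-Tris SDS-PAGE, transferred to PVDF, blocked with 3% BSA, primary antibody overnight, secondary 1 h, chemiluminescent detection, band densitometry; three independent assays, one-way ANOVA with Dunnett's test.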

[6] = Toxicity in 24 hrs post fertilized zebrafish embryo assessed as effect on gut development at 50 uM measured after 24 hrs by microscopic analysis; set-up: species or system Danio rerio; conditions: in vivo
Summary of the method: (§3)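 Embryos raised at 28 °C to 24 hpf, then exposed to 50 μM in 1% DMSO in water (vehicle control) for 24 h; larvae examined and photographed by light microscopy for developmental morphology.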

DU-145 [7] = assay: Induction of apoptosis in human DU145 cells assessed assessed as increase in caspase 7 expression at 0.05 to 50 uM after 12 hrs by Western blot analysis; assay type: functional, cell-based; summary of the method: as §2
DU-145 [8] = assay: Cytotoxicity against human DU145 cells assessed as reduction in cell viability measured after 24 hrs by SRB assay; assay type: functional, cell-based; conditions: DU-145, 24 h; summary of the method: as §1
MDA-MB-231 = assay: Cytotoxicity against human MDA-MB-231 cells assessed as reduction in cell viability measured after 72 hrs by SRB assay; assay type: functional, cell-based; conditions: MDA-MB-231, 72 h
DU-145 [9] = assay: Decrease in IKK alpha expression in human DU145 cells measured after 12 hrs by Western blot analysis; assay type: functional, cell-based; summary of the method: as §2
DU-145 [10] = assay: Cell cycle arrest in human DU145 cells assessed as increase in sub-G1 phase population at 0.005 to 5 uM after 24 hrs by RNase/propidium iodide staining based FACScalibur flow cytometry analysis; assay type: functional
Summary of the method: (§4)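 DU-145 cells in 6-cm plates treated 0.005–5 μM for 24 h; trypsinised, fixed in 70% ethanol, RNase incubation 1 h at 37 °C, propidium iodide stained; flow cytometry, excitation 488 nm, emission 617 nm; percentage of cells per phase vs control; two independent experiments.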

DU-145 [11] = assay: Induction of apoptosis in human DU145 cells assessed as increase in apoptotic cells at 0.003 to 0.3 uM measured upto 72 hrs by microscopic analysis; assay type: functional, cell-based
DU-145 [12] = assay: Cell cycle arrest in human DU145 cells assessed as decrease in G1 phase population at 0.005 to 5 uM after 24 hrs by RNase/propidium iodide staining based FACScalibur flow cytometry analysis; assay type: functional; summary of the method: as §4
DU-145 [13] = assay: Induction of ROS generation in human DU145 cells at 0.5 to 50 uM measured after 5 hrs by DCFHDA probe based fluorescence assay; assay type: functional, cell-based
Summary of the method: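 DU-145 cells seeded at 5×10^4/mL, treated 0.5–50 μM, incubated at 37 °C for 5 h; DCFH-DA 10 μM added; fluorescence at excitation 485 / emission 530 nm vs DMSO control; triplicate, two independent experiments, one-way ANOVA with Dunnett's test.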

DU-145 [14] = assay: Decrease in NF-KappaB p50 subunit expression in human DU145 cells at 0.05 to 50 uM measured after 12 hrs by Western blot analysis; assay type: functional, cell-based; summary of the method: as §2
DU-145 [15] = assay: Induction of apoptosis in human DU145 cells assessed assessed as caspase 3/7 activity after 5 hrs by caspase-Glo 3/7 reagent based luminescence assay; assay type: functional, cell-based
Summary of the method: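 DU-145 cells at 1×10^4 per well treated 0.08–8 μM for 5 h, DMSO/water vehicle; Caspase-Glo 3/7 reagent added, 2 h incubation, luminescence read; three independent assays, one-way ANOVA with Dunnett's test.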

[16] = Toxicity in 24 hrs post fertilized zebrafish embryo assessed as effect on brain development at 50 uM measured after 24 hrs by microscopic analysis; set-up: species or system Danio rerio; conditions: in vivo; summary of the method: as §3
DU-145 [17] = assay: Induction of morphological changes in human DU145 cells assessed as apoptotic cell death at 0.003 to 0.3 uM measured upto 72 hrs by microscopic analysis; assay type: functional, cell-based
Danio rerio [18] = species on record: Danio rerio; assay: Downregulation of IKKalpha expression in zebrafish at 0.6 to 15 uM by Western blot analysis; assay type: functional, organism-based
Summary of the method: (§5)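 Zebrafish larvae at 72 hpf exposed for 3 h to a range of concentrations, frozen on dry ice and homogenised; BCA protein assay, 20 μg on 10% Bis-Tris SDS-PAGE, PVDF transfer, 3% BSA block, primary antibody overnight, secondary 1 h, chemiluminescent detection, densitometry.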

DU-145 [19] = assay: Induction of apoptosis in human DU145 cells assessed as decrease in number of cells at 0.003 to 0.3 uM measured upto 72 hrs by microscopic analysis; assay type: functional, cell-based
DU-145 [20] = assay: Induction of apoptosis in human DU145 cells assessed as reduction in Bcl2 protein expression at 5 to 50 uM measured after 12 hrs by Western blot analysis; assay type: functional, cell-based; summary of the method: as §2
DU-145 [21] = assay: Decrease in ICAM1 expression in human DU145 cells after 12 hrs by Western blot analysis; assay type: functional, cell-based; summary of the method: as §2
Danio rerio [22] = species on record: Danio rerio; assay: Effect on IKKbeta expression in zebrafish at 0.6 to 15 uM by Western blot analysis; assay type: functional, organism-based; summary of the method: as §5
[23] = Toxicity in 24 hrs post fertilized zebrafish embryo assessed as effect on tail development at 50 uM measured after 24 hrs by microscopic analysis; set-up: species or system Danio rerio; conditions: in vivo; summary of the method: as §3
[24] = Toxicity in 24 hrs post fertilized zebrafish embryo assessed as effect on vasculature at 50 uM measured after 24 hrs by microscopic analysis; set-up: species or system Danio rerio; conditions: in vivo; summary of the method: as §3
[25] = Toxicity in 24 hrs post fertilized zebrafish embryo assessed as effect on trunk development at 50 uM measured after 24 hrs by microscopic analysis; set-up: species or system Danio rerio; conditions: in vivo; summary of the method: as §3
Danio rerio [26] = species on record: Danio rerio; assay: Effect on NF-KappaB p50 expression in zebrafish at 0.6 to 15 uM by Western blot analysis; assay type: functional, organism-based; summary of the method: as §5
Danio rerio [27] = species on record: Danio rerio; assay: Increase in caspase 3 level in zebrafish at 0.6 to 15 uM by Western blot analysis; assay type: functional, organism-based; summary of the method: as §5
[28] = Toxicity in zebrafish assessed as effect on intracellular calcium level at 50 uM measured after 5 hrs by Fura-2/AM dye based fluorescence assay; assay type: cell-based, Danio rerio; conditions: in vivo
Danio rerio [29] = species on record: Danio rerio; assay: Effect on caspase 7 level in zebrafish at 0.6 to 15 uM by Western blot analysis; assay type: functional, organism-based; summary of the method: as §5
DU-145 [30] = assay: Induction of apoptosis in human DU145 cells assessed as cell shrinkage at 0.003 to 0.3 uM measured upto 72 hrs by microscopic analysis; assay type: functional, cell-based
DU-145 [31] = assay: Induction of mitochondrial membrane potential loss in human DU145 cells after 2 hrs by JC1 staining based fluorescence assay; assay type: functional, cell-based; conditions: DU-145, 2 h
HeLa = assay: Cytotoxicity against human HeLa cells assessed as reduction in cell viability measured after 72 hrs by SRB assay; assay type: functional, cell-based
DU-145 [32] = assay: Induction of apoptosis in human DU145 cells assessed as cell detachment from monolayer surface at 0.003 to 0.3 uM measured upto 72 hrs by microscopic analysis; assay type: functional, cell-based
DU-145 [33] = assay: Induction of apoptosis in human DU145 cells assessed as increase in PARP1 protein expression at 5 to 50 uM measured after 12 hrs by Western blot analysis; assay type: functional, cell-based; summary of the method: as §2
PC-3 = assay: Cytotoxicity against human PC3 cells assessed as reduction in cell viability measured after 72 hrs by SRB assay; assay type: functional, cell-based
[34] = Toxicity in 24 hrs post fertilized zebrafish embryo assessed as effect on heart development at 50 uM measured after 24 hrs by microscopic analysis; set-up: species or system Danio rerio; conditions: in vivo; summary of the method: as §3
DU-145 [35] = assay: Decrease in NF-KappaB p65 subunit expression in human DU145 cells at 0.05 to 50 uM measured after 12 hrs by Western blot analysis; assay type: functional, cell-based; summary of the method: as §2
[36] = Selectivity index, ratio of IC50 for human CCD-112CoN cells to IC50 for human HT-29 cells
DU-145 [37] = assay: Induction of apoptosis in human DU145 cells assessed assessed as increase in caspase 3 expression at 0.05 to 50 uM after 12 hrs by Western blot analysis; assay type: functional, cell-based; summary of the method: as §2
[38] = Cytotoxicity against human CCD-112CoN cells assessed as reduction in cell viability measured after 72 hrs by SRB assay; assay type: cell-based
Danio rerio [39] = species on record: Danio rerio; assay: Downregulation of NF-kappaB p65 expression in zebrafish at 0.6 to 15 uM by Western blot analysis; assay type: functional, organism-based; summary of the method: as §5

SMILES: C[C@H]1O[C@@H](O[C@H]2[C@@H](O)C[C@H](O[C@H]3[C@@H](O)C[C@H](O[C@H]4CC[C@@]5(C)[C@H](CC[C@@H]6[C@@H]5C[C@@H](O)[C@]5(C)[C@@H](C7=CC(=O)OC7)CC[C@]65O)C4)O[C@@H]3C)O[C@@H]2C)C[C@H](O)[C@@H]1O [DIGOXIN]
- Activity [1]: Toxic
- inhibition [2]: Active

SMILES: C[C@H]1O[C@@H](O[C@H]2CC[C@]3(C)[C@H]4CC[C@]5(C)[C@@H](C6=CC(=O)OC6)CC[C@]5(O)[C@@H]4CC[C@]3(O)C2)C[C@H](O)[C@@H]1O[C@@H]1O[C@H](CO)[C@@H](O)[C@H](O)[C@H]1O
- Activity (MCF7): Dose-dependent effect
- IC50 (MCF7; MCF7, 72 h): 100 nM
- IC50 (DU-145 [3]): 1200 nM
- Activity (HT-29): Dose-dependent effect
- IC50 (HT-29; HT-29, 72 h): 120 nM
- Activity (DU-145 [4]): Dose-dependent effect
- IC50 (DU-145 [4]; DU-145, 72 h): 80 nM
- inhibition (DU-145 [5]): Dose-dependent effect
- Activity [6]: Non-Toxic
- Activity (DU-145 [7]): Active
- IC50 (DU-145 [8]): 11200 nM
- IC50 (MDA-MB-231): 200 nM
- inhibition [2]: Active
- inhibition (DU-145 [9]): Dose-dependent effect
- Activity (DU-145 [10]): Active
- Activity (DU-145 [11]): Active
- Activity (DU-145 [12]): Active
- Activity (DU-145 [13]): Active
- inhibition (DU-145 [14]): Active
- Activity (DU-145 [15]): Dose-dependent effect
- Activity [16]: Non-Toxic
- Activity (DU-145 [17]): Active
- Activity (Danio rerio [18]): Active
- Activity (DU-145 [19]): Active
- Activity (DU-145 [20]): Active
- Activity (DU-145 [21]): Dose-dependent effect
- Activity (Danio rerio [22]): inactive
- Activity [23]: Non-Toxic
- Activity [24]: Non-Toxic
- Activity [25]: Non-Toxic
- Activity (Danio rerio [26]): inactive
- Activity (Danio rerio [27]): Active
- Activity [28]: Non-Toxic
- Activity (Danio rerio [29]): inactive
- Activity (DU-145 [30]): Active
- IC50 (DU-145 [31]): 300 nM
- Activity (HeLa): Dose-dependent effect
- IC50 (HeLa): 190 nM
- Activity (DU-145 [32]): Active
- Activity (DU-145 [33]): Active
- Activity (PC-3): Dose-dependent effect
- IC50 (PC-3; PC-3, 72 h): 200 nM
- Activity [34]: Non-Toxic
- inhibition (DU-145 [35]): Active
- Ratio IC50 [36]: 22.5
- Activity (DU-145 [37]): Active
- IC50 [38]: 2700 nM
- Activity (Danio rerio [39]): Active
